# Source: ChEMBL document CHEMBL1157576, “Development of selective and reversible pyrazoline based MAO-A inhibitors: Synthesis, biological evaluation and docking studies” (Bioorg Med Chem, 2010)
# Tests used:
# Assay type in all cases: tissue-based; call rule not given here
# [1] = molecular target: T1, Amine oxidase [flavin-containing] A (Rattus norvegicus, UniProt P21396); assay: Competitive inhibition of MAOA in rat liver homogenate after 60 mins by Lineweaver-Burke plot analysis; settings: read-out: Kic
# T1 sequence (P21396 whole entry): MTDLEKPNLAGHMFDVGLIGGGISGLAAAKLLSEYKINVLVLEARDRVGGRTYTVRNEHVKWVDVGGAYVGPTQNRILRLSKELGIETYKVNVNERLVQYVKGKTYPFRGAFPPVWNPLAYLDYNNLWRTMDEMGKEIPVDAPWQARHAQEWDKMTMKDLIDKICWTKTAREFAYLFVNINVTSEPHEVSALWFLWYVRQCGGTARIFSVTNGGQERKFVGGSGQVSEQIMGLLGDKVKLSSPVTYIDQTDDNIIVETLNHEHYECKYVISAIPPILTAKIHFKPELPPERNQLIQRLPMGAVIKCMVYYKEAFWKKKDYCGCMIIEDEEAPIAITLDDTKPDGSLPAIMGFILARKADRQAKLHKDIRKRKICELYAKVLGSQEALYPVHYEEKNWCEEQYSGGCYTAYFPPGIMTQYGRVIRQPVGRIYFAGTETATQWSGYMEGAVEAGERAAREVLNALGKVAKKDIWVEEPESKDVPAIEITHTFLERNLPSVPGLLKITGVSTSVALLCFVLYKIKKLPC
# [2] = molecular target: T2, Amine oxidase [flavin-containing] B (Rattus norvegicus, UniProt P19643); assay: Competitive inhibition of MAOB in rat liver homogenate after 60 mins by Lineweaver-Burke plot analysis; settings: read-out: Kic
# T2 sequence (P19643 whole entry): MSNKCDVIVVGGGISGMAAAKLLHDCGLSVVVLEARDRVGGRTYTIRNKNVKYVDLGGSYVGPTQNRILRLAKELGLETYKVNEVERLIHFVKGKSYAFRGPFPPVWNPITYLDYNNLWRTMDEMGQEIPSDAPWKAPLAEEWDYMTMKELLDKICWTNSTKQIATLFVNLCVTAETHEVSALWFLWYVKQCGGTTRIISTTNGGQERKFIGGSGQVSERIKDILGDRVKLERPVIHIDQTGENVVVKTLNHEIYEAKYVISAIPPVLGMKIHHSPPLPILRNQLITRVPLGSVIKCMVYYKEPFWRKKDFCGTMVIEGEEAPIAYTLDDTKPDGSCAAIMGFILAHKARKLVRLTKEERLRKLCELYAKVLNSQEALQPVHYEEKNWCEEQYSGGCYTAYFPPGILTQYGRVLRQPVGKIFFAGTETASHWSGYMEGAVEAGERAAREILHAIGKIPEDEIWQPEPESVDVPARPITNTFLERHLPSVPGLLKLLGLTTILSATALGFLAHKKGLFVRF
# [3] = molecular target: T1, Amine oxidase [flavin-containing] A; assay: Reversible inhibition of MAOA in rat liver homogenate assessed as recovery of enzyme activity at 1 to 1000 uM up to 24 hrs by dialysis
# In short: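 Rat liver MAO was incubated with compound (1–1000 µM, DMSO ≤1%) at 37 °C for 0–60 min. It was then dialysed for 24 h at 37 °C against potassium phosphate buffer, pH 7.6. Recovered activity was measured by the Holt coupled assay using p-tyramine, with absorbance read at 498 nm.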
Ki [1],Ki [2],Activity [3],SMILES
0.301 µM,44 µM,Active,COc1ccccc1NC(=S)N1N=C(c2ccc(O)cc2)CC1c1cccs1 (configuration not stated)
0.15 µM,2210 µM,Active,Cc1cccc(NC(=S)N2N=C(c3ccc(O)cc3)CC2c2cccs2)c1 (configuration not stated)
0.501 µM,7150 µM,Active,COc1ccc(NC(=S)N2N=C(c3ccc(O)cc3)CC2c2cccs2)cc1 (configuration not stated)
0.351 µM,71.5 µM,Active,Cc1ccc(NC(=S)N2N=C(c3ccc(O)cc3)CC2c2cccs2)cc1 (configuration not stated)
0.176 µM,460 µM,Active,COc1cccc(NC(=S)N2N=C(c3ccc(O)cc3)CC2c2ccco2)c1 (configuration not stated)
0.48 µM,47 µM,Active,Oc1ccc(C2=NN(C(=S)Nc3ccccc3)C(c3cccs3)C2)cc1 (configuration not stated)
0.181 µM,1100 µM,Active,COc1cccc(NC(=S)N2N=C(c3ccc(O)cc3)CC2c2cccs2)c1 (configuration not stated)

# The next lines start with the compound.
SMILES,Ki [1],Ki [2],Activity [3]
COc1ccc(NC(=S)N2N=C(c3ccc(O)cc3)CC2c2ccco2)cc1 (configuration not stated),0.95 µM,1060 µM,Active
Cc1ccc(NC(=S)N2N=C(c3ccc(O)cc3)CC2c2ccco2)cc1 (configuration not stated),0.48 µM,5010 µM,Active
COc1ccccc1NC(=S)N1N=C(c2ccc(O)cc2)CC1c1ccco1 (configuration not stated),0.755 µM,174 µM,Active
Oc1ccc(C2=NN(C(=S)Nc3ccccc3)C(c3ccco3)C2)cc1 (configuration not stated),0.701 µM,778 µM,Active
Cc1ccccc1NC(=S)N1N=C(c2ccc(O)cc2)CC1c1cccs1 (configuration not stated),0.281 µM,70.2 µM,Active
Cc1cccc(NC(=S)N2N=C(c3ccc(O)cc3)CC2c2ccco2)c1 (configuration not stated),0.591 µM,580 µM,Active
Cc1ccccc1NC(=S)N1N=C(c2ccc(O)cc2)CC1c1ccco1 (configuration not stated),0.231 µM,28.8 µM,Active
